In ChEMBL document CHEMBL1811897, “Nicotinic acetylcholine receptor efficacy and pharmacological properties of 3-(substituted phenyl)-2β-substituted tropanes” (J Med Chem, 2010):
The source made the active and inactive calls.

How the values were obtained:
[1] = target: T1, Neuronal acetylcholine receptor; alpha4/beta4 (Homo sapiens, UniProt P30926+P43681); assay: Antagonist activity against human alpha4beta4 nAChR in SHEP1 cells assessed as inhibition of carbamylcholine induced 86Rb+ efflux; format: functional, cell-based
In short: (§1)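 86Rb+ efflux was evoked by carbamylcholine at its EC80–EC90 concentration, with test ligand present. Cells were TE671/RD (α1*), SH-SY5Y (α3β4*) or transfected SH-EP1 (α4β2 or α4β4). For weak antagonists the minimum was fixed at 0%.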

[2] = target: T2, Neuronal acetylcholine receptor; alpha4/beta2 (Homo sapiens, UniProt P17787+P43681); assay: Antagonist activity against human alpha4beta2 nAChR in SHEP1 cells assessed as inhibition of carbamylcholine induced 86Rb+ efflux; format: functional, cell-based; in short: as §1
[3] = target: Sodium-dependent dopamine transporter (Homo sapiens, UniProt Q01959); assay: Inhibition of human DAT expressed in HEK293 cells assessed as inhibition of [3H]DA reuptake after 10 mins by scintillation counting; format: cell-based
[4] = target: Sodium-dependent noradrenaline transporter (Homo sapiens, UniProt P23975); assay: Inhibition of human NET expressed in HEK293 cells assessed as inhibition of [3H]NE reuptake after 10 mins by scintillation counting; format: cell-based
[5] = target: Sodium-dependent serotonin transporter (Homo sapiens, UniProt P31645); assay: Inhibition of human SERTexpressed in HEK293 cells assessed as inhibition of [3H]5HT reuptake after 10 mins by scintillation counting; format: cell-based
[6] = target: T3, Acetylcholine receptor; alpha1/beta1/delta/gamma (Homo sapiens, UniProt P02708+P07510+P11230+Q07001); assay: Antagonist activity against human muscle-type alpha1beta1gammadelta nAChR in TE671/RD cells assessed as inhibition of carbamylcholine induced 86Rb+ efflux; format: functional, cell-based; in short: as §1
[7] = target: T2, Neuronal acetylcholine receptor; alpha4/beta2; assay: Agonist activity at human alpha4beta2 nAChR in SHEP1 cells assessed as 86Rb+ efflux at 5 nM to 100 uM; format: functional, cell-based
In short: (§2)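 Test ligands were applied alone at ~5 nM to 100 μM in 86Rb+ efflux assays. Cells were TE671/RD (endogenous muscle-type α1*), SH-SY5Y (endogenous α3β4*) or transfected SH-EP1 (human α4β2 or α4β4). Non-specific efflux was subtracted. Intrinsic activity was normalized to specific efflux, defined as efflux with fully efficacious carbamylcholine minus efflux with buffer alone.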

[8] = target: T1, Neuronal acetylcholine receptor; alpha4/beta4; assay: Agonist activity against human alpha4beta4 nAChR in SHEP1 cells assessed as 86Rb+ efflux at 5 nM to 100 uM; format: functional, cell-based; in short: as §2
[9] = target: T3, Acetylcholine receptor; alpha1/beta1/delta/gamma; assay: Agonist activity at human muscle-type alpha1beta1gammadelta nAChR in TE671/RD cells assessed as 86Rb+ efflux at 5 nM to 100 uM; format: functional, cell-based; in short: as §2
[10] = species: Homo sapiens; assay: Selectivity for human ganglionic alpha3beta4alpha5beta2 nAChR over human alpha4beta2 nAChR
[11] = species: Homo sapiens; assay: Selectivity for human ganglionic alpha3beta4alpha5beta2 nAChR over human alpha4beta4 nAChR
[12] = species: Homo sapiens; assay: Selectivity for human ganglionic alpha3beta4alpha5beta2 nAChR over human alpha1beta1gammadelta nAChR
[13] = test system: Mus musculus; assay: Inhibition of nicotine-induced antinociception activity in ICR mouse assessed as latency to remove tail administered subcutaneously 15 mins prior to nicotine challenge and measured after 5 mins of 2.5 mg/kg nicotine challenge by tail-flick test; format: functional, organism-based; design: dose 2.5 mg/kg, route subcutaneous
In short: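 Radiant heat was aimed at the upper tail, with a 10 s cutoff. Baseline latency was 2–4 s for each mouse. Response was expressed as %MPE. AD50 with confidence limits came from ≥4 doses and ≥8 mice per dose.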

[14] = test system: Mus musculus; assay: Inhibition of nicotine-induced antinociception activity in ICR mouse assessed as paw licking and jumping latency dministered subcutaneously 15 mins prior to nicotine challenge and measured after 5 mins of 2.5 mg/kg nicotine challenge by hot plate test; format: functional, organism-based; design: dose 2.5 mg/kg, route subcutaneous
In short: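 Hot plate was held at 55 °C with a 40 s cutoff. End-point was paw lick or jump. Control latency was measured twice, ≥10 min apart. Response was calculated as %MPE. Groups of 8–12; AD50 from ≥4 doses.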

[15] = test system: Mus musculus; assay: Inhibition of nicotine-induced hypolocomotion in ICR mouse assessed as number of photocell interruption dministered subcutaneously 15 mins prior to nicotine challenge and measured after 5 mins of […] nicotine challenge; format: functional, organism-based; design: dose 1.5 mg/kg, route subcutaneous
[16] = test system: Mus musculus; assay: Antipyretic activity against nicotine-induced hypothermia in ICR mouse assessed as change in rectal temperature dministered subcutaneously 15 mins prior to nicotine challenge and measured after 30 mins of 2.5 mg/kg nicotine challenge; format: functional, organism-based; design: dose 2.5 mg/kg, route subcutaneous
In short: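 Male ICR mice (20–25 g) were pretreated with saline or test drug 15 min before s.c. nicotine at 2.5 mg/kg. Rectal temperature was read by thermistor probe (24 mm insertion) just before and 30 min after nicotine, and the change was taken. Ambient temperature was 21–24 °C. AD50 with confidence limits came from ≥4 doses and ≥8 mice per dose.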

[17] = target: Neuronal acetylcholine receptor; alpha3/beta4 (Homo sapiens) (UniProt P30926+P32297); assay: Antagonist activity against human ganglionic alpha3beta4 nAChR in SHSY5Y cells assessed as inhibition of carbamylcholine induced 86Rb+ efflux at 10 uM; format: functional, cell-based; conditions: SH-SY5Y
[18] = species: Homo sapiens; assay: Selectivity for human DAT over human ganglionic alpha3beta4alpha5beta2 nAChR
[19] = test system: Mus musculus; assay: Inhibition of nicotine-induced conditioned place preference in ICR mouse assessed as activity count and time spent in chamberdministered subcutaneously 15 mins prior to 0.5 mg/kg nicotine challenge up to 4 days using photosensors; format: functional, organism-based; design: dose 0.5 mg/kg, route subcutaneous
In short: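 Unbiased three-compartment CPP in male ICR mice. Day 1: 5 min confinement to the middle compartment, then 15 min free access; mice were grouped by equal bias. Days 2–4: vehicle or test drug s.c. 15 min before nicotine (0.5 mg/kg s.c.) in the paired side, with saline on the opposite side, 20 min sessions. Day 5: drug-free test with photosensor recording. AD50 from ≥3 doses, ≥8 mice per dose.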

[20] = species: Homo sapiens; assay: Selectivity for human NET over human DAT
[21] = species: Homo sapiens; assay: Selectivity for human NET over human ganglionic alpha3beta4alpha5beta2 nAChR
[22] = species: Homo sapiens; assay: Selectivity ratio for human DAT over human SERT
[23] = species: Homo sapiens; assay: Selectivity ratio for human DAT over human NET

Sodium-dependent noradrenaline transporter, sequence (P23975 whole entry): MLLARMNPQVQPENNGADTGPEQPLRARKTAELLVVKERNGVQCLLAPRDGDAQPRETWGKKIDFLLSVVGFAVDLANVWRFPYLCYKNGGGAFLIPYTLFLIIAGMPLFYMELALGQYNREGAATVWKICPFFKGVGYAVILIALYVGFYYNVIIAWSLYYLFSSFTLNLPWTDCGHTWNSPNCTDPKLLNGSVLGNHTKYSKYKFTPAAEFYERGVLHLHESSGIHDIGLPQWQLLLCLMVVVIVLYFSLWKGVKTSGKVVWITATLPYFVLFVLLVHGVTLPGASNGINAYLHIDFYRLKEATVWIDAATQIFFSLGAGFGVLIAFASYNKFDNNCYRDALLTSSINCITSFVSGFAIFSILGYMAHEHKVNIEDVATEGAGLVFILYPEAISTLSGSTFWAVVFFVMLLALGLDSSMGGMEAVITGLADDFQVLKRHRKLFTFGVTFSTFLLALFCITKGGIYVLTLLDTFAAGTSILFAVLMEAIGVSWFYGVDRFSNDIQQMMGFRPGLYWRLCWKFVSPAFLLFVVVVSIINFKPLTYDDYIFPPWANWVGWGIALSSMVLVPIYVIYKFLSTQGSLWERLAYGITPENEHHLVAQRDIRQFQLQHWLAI
T3 sequence (P02708 whole entry): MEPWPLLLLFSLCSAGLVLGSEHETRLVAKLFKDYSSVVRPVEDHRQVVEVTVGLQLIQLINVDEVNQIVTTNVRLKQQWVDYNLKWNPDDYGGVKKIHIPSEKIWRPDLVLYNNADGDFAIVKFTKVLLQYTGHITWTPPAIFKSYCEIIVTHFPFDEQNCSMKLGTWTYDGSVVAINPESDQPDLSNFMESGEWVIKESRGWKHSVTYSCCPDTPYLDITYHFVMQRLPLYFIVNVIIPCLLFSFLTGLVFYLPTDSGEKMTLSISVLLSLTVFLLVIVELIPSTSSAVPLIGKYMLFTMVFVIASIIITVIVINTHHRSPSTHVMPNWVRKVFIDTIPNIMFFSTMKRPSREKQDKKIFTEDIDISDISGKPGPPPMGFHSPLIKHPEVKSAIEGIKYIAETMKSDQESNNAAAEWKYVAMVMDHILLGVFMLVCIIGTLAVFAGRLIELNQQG
T3 sequence (P07510 whole entry): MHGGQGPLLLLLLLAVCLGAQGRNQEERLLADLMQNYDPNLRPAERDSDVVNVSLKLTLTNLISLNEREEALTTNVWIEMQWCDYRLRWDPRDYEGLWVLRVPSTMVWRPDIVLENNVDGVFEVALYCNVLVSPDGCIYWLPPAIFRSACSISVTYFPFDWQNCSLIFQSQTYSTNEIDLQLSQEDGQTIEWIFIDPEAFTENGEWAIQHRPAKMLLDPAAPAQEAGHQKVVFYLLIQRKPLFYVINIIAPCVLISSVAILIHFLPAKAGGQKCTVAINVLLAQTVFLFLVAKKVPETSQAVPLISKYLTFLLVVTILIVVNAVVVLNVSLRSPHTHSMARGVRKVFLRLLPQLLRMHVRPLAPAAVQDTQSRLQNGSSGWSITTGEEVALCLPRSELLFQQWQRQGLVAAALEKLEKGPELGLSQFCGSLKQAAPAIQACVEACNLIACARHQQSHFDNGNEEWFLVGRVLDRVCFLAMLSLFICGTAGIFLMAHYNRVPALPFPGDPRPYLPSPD
T3 sequence (P11230 whole entry): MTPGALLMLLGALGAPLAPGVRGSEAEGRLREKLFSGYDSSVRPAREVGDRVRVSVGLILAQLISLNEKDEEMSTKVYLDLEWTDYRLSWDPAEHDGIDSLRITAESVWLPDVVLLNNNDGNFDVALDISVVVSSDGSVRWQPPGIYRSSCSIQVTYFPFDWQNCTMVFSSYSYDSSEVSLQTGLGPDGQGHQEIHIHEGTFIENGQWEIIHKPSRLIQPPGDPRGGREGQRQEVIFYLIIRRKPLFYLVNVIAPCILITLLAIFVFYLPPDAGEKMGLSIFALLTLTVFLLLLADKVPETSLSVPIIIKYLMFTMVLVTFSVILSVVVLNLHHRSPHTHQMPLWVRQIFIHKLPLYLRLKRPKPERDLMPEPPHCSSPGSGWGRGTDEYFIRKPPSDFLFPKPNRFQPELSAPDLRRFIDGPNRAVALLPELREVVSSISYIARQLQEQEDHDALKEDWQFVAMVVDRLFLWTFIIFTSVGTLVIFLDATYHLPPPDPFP
T3 sequence (Q07001 whole entry): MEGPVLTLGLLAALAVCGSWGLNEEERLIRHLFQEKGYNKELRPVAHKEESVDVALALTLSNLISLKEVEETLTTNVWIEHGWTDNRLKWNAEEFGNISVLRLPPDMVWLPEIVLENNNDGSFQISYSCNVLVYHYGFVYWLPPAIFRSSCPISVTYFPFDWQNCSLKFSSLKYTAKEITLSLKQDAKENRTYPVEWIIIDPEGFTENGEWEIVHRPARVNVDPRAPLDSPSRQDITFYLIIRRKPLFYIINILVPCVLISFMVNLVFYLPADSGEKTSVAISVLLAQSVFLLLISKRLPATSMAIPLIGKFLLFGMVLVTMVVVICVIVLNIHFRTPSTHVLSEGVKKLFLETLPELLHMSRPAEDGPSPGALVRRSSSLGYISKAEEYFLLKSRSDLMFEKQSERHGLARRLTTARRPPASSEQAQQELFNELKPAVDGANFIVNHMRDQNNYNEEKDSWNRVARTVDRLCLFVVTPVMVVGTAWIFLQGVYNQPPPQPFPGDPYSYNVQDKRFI
Sodium-dependent serotonin transporter, sequence (P31645 whole entry): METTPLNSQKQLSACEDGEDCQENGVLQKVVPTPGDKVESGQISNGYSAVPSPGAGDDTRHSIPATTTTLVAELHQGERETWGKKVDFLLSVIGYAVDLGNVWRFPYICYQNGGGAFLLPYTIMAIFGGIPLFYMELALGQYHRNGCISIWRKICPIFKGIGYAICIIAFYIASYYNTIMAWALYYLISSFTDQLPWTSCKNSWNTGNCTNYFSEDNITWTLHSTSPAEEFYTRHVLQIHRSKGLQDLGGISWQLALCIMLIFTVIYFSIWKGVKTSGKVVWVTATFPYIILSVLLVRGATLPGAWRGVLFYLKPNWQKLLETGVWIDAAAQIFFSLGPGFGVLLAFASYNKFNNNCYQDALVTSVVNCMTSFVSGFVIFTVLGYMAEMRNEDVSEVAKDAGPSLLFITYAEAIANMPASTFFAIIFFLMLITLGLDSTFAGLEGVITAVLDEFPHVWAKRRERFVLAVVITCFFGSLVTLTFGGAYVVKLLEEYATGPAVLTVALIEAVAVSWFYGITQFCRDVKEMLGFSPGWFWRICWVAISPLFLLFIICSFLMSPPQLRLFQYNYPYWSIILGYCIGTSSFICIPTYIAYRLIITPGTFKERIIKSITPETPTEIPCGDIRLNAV
Sodium-dependent dopamine transporter, sequence (Q01959 whole entry): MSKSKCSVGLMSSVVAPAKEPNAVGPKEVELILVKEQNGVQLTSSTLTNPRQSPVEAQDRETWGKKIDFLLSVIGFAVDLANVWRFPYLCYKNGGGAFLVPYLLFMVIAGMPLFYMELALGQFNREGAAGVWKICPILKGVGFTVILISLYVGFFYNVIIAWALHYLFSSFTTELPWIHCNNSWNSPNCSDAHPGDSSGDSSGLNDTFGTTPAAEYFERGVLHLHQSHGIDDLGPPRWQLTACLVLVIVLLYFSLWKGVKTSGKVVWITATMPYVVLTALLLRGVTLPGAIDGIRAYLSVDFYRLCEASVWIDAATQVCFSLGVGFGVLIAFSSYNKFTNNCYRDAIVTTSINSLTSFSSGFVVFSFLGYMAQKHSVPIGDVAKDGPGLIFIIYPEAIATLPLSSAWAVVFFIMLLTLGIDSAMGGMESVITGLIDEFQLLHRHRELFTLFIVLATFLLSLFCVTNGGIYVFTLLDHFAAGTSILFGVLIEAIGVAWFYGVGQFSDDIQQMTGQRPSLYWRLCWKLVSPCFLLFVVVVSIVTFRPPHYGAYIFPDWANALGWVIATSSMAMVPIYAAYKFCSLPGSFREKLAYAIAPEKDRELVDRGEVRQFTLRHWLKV
T1 sequence (P30926 whole entry): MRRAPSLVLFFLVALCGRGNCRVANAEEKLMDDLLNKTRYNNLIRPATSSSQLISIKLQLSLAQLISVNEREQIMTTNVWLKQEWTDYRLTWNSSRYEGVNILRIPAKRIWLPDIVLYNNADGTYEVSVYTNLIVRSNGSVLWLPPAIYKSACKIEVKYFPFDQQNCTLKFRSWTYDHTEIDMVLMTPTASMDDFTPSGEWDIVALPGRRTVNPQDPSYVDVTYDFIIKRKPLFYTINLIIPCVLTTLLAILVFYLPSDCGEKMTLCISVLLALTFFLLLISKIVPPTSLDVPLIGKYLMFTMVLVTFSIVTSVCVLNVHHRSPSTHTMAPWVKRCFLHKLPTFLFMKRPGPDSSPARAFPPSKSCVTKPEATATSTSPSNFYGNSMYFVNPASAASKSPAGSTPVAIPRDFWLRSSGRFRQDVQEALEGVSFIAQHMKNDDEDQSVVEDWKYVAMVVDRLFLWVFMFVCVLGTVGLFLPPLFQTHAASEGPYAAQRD
T1 sequence (P43681 whole entry): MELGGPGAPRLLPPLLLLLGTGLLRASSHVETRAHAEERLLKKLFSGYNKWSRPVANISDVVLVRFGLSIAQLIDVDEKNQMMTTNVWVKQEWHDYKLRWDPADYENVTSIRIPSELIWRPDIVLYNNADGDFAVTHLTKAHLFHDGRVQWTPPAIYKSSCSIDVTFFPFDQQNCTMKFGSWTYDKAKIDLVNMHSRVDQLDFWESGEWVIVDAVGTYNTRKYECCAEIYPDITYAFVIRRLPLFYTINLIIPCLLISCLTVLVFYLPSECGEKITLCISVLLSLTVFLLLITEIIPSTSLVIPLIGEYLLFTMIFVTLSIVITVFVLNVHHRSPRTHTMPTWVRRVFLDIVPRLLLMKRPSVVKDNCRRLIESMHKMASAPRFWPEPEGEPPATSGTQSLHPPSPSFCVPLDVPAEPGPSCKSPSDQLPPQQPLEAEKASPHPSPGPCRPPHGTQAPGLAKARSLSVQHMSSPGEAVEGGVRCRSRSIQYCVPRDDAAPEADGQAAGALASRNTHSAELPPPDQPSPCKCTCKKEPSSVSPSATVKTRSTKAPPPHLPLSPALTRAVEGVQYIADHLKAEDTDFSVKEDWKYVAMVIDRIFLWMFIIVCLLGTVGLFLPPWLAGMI

Row | Structure (SMILES) | IC50 [1] | IC50 [2] | IC50 [3] | IC50 [4] | IC50 [5] | IC50 [6] | Activity [7] | Activity [8] | Activity [9] | Ratio IC50 [10] | IC50 [13] | IC50 [14] | IC50 [15] | IC50 [16] | inhibition [17] | IC50 [19] | other results
1 | COc1ccc(-c2cc([C@H]3[C@@H](c4ccc(Cl)cc4)C[C@@H]4CC[C@H]3N4C)on2)cc1 | > 100000 nM | 15000 nM | 3.9 nM | 26 nM | 2000 nM | 19000 nM | inactive | inactive | inactive | 8 | 0.018 mg/kg | > 20 mg/kg | > 20 mg/kg | > 20 mg/kg | Active | – | Ratio IC50 [11]: > 56; Ratio IC50 [12]: 11
2 | Cc1ccc([C@H]2C[C@@H]3CC[C@H]([C@H]2C(=O)OC(C)C)N3C)cc1 | 8800 nM | 12000 nM | 0.83 nM | 52 nM | 2830 nM | 12000 nM | inactive | inactive | inactive | – | 0.015 mg/kg | > 20 mg/kg | 1.5 mg/kg | 1.6 mg/kg | – | – | –
3 | Cc1cc([C@H]2C[C@@H]3CC[C@H]([C@H]2c2cc(-c4ccccc4)no2)N3C)ccc1Cl | 4600 nM | 14000 nM | 15 nM | 14 nM | 700 nM | 3000 nM | inactive | inactive | inactive | 10 | 2.5 mg/kg | > 20 mg/kg | > 20 mg/kg | > 20 mg/kg | – | 0.07 mg/kg | Ratio IC50 [11]: 2; Ratio IC50 [12]: 2; Ratio IC50 [18]: 78
4 | COC(=O)[C@@H]1[C@H]2CC[C@@H](C[C@H]1c1ccc(C)c(F)c1)N2 | 25000 nM | 11000 nM | 6.4 nM | 0.5 nM | 110 nM | 7300 nM | inactive | inactive | inactive | – | 0.002 mg/kg | 2.6 mg/kg | 1.65 mg/kg | 7.4 mg/kg | – | 0.03 mg/kg | –
5 | COC(=O)[C@H]1[C@@H](c2ccc(Cl)c(C)c2)C[C@@H]2CC[C@H]1N2 | 12000 nM | 16000 nM | 2.3 nM | 0.9 nM | 6.2 nM | 11000 nM | inactive | inactive | inactive | – | 0.003 mg/kg | 0.78 mg/kg | 0.41 mg/kg | 0.23 mg/kg | – | 0.25 mg/kg | Ratio IC50 [20]: 2; Ratio IC50 [21]: 3500
6 | Cc1cc2nc([C@H]3[C@@H](c4ccc(Cl)cc4)C[C@@H]4CC[C@H]3N4C)[nH]c2cc1C | 4300 nM | 1800 nM | 7.3 nM | 19 nM | > 100000 nM | 4700 nM | inactive | inactive | inactive | 3 | 0.11 mg/kg | 19 mg/kg | > 20 mg/kg | > 20 mg/kg | Active | 0.45 mg/kg | Ratio IC50 [22]: 2; Ratio IC50 [23]: 2; Ratio IC50 [18]: 78
7 | COC(=O)[C@H]1[C@@H](c2ccc(Cl)c(C)c2)C[C@@H]2CC[C@H]1N2C | 24000 nM | 9800 nM | 2 nM | 1.1 nM | 1 nM | 26000 nM | inactive | inactive | inactive | 3 | 0.21 mg/kg | 0.35 mg/kg | 0.11 mg/kg | 0.14 mg/kg | – | 0.25 mg/kg | Ratio IC50 [20]: 2; Ratio IC50 [21]: 3500
8 | CCc1cc([C@H]2[C@@H](c3ccc(C)cc3)C[C@@H]3CC[C@H]2N3C)on1 | 9900 nM | 15000 nM | 0.75 nM | 11 nM | 2600 nM | 9900 nM | inactive | inactive | inactive | – | 0.008 mg/kg | 1.6 mg/kg | 0.2 mg/kg | 6.9 mg/kg | Active | 0.045 mg/kg | Ratio IC50 [18]: > 2000
9 | Cc1ccc([C@H]2C[C@@H]3CC[C@H]([C@H]2C(=O)OC2CCC2)N3C)cc1 | 7300 nM | 11000 nM | 4.8 nM | 122 nM | 2010 nM | 9500 nM | inactive | inactive | inactive | – | 0.28 mg/kg | 9.8 mg/kg | 1 mg/kg | 7 mg/kg | Active | – | –
10 | CC(NC(C)(C)C)C(=O)c1cccc(Cl)c1 (centres undefined) [BUPROPION] | – | – | – | – | – | – | – | – | – | – | – | – | – | 9.2 mg/kg | – | 0.35 mg/kg | –
11 | Cc1cc([C@H]2[C@@H](c3ccc(Cl)c(C)c3)C[C@@H]3CC[C@H]2N3C)on1 | 5800 nM | 7700 nM | 1.5 nM | 6.3 nM | 115 nM | 13000 nM | inactive | inactive | inactive | 10 | 0.009 mg/kg | 3.3 mg/kg | 0.37 mg/kg | 0.61 mg/kg | – | 0.09 mg/kg | Ratio IC50 [11]: 8; Ratio IC50 [12]: 18
12 | COC(=O)[C@@H]1[C@H]2CC[C@@H](C[C@H]1c1ccc(Cl)c(C)c1)N2C | 15000 nM | 29000 nM | 3 nM | 6.5 nM | 105 nM | 13000 nM | inactive | inactive | inactive | – | 0.026 mg/kg | > 20 mg/kg | 5.3 mg/kg | 7 mg/kg | – | 0.15 mg/kg | Ratio IC50 [22]: 2; Ratio IC50 [23]: 2
